Measurements taken from ChEMBL document CHEMBL3808288, “Identification and in Vivo Evaluation of Liver X Receptor β-Selective Agonists for the Potential Treatment of Alzheimer's Disease” (J Med Chem, 2016).
In brackets after ≈: the same amount, converted by molar mass. Activity calls are given as the source filed them. The rule behind the calls is not given here.

Key:
[1] = target: T1, Oxysterols receptor LXR-beta (Homo sapiens) (UniProt P55055); test: Agonist activity at GST-tagged LXRbeta-LBD (unknown origin) by LanthaScreen TR-FRET liver X receptor coactivator assay relative to T1317
T1 sequence (whole entry): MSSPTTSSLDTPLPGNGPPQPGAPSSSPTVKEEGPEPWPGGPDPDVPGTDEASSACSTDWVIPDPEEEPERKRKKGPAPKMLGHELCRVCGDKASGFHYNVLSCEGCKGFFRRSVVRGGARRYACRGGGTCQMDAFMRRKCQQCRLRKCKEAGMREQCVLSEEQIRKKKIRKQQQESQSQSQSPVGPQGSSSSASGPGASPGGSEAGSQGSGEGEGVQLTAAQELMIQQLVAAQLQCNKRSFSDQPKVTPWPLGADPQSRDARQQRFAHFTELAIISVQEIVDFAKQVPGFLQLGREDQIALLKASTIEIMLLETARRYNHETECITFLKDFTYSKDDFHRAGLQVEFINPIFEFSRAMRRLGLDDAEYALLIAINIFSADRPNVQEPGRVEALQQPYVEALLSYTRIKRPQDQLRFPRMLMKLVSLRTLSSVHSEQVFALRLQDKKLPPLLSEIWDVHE
Summary of the method: (§1)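 Cofactor recruitment assay using the ligand binding domains of LXRβ or LXRα. The read-out was EC50 and Emax, with Emax relative to a full agonist control.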

[2] = target: T2, Oxysterols receptor LXR-alpha (Homo sapiens) (UniProt Q13133); test: Agonist activity at GST-tagged LXRalpha-LBD (unknown origin) by LanthaScreen TR-FRET liver X receptor coactivator assay T1317; summary of the method: as §1
T2 sequence (whole entry): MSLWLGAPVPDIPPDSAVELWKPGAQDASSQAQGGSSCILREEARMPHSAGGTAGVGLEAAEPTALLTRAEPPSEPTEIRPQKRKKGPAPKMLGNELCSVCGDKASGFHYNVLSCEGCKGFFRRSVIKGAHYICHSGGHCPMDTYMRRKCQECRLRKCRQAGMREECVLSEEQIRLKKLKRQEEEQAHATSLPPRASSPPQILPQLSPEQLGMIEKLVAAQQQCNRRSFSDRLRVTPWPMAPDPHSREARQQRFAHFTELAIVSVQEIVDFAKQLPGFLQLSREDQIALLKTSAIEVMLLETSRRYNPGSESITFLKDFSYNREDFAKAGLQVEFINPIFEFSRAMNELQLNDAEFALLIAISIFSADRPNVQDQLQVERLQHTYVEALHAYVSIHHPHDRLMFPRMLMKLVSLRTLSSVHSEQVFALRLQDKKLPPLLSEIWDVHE

[3] = target: T3, Oxysterols receptor LXR-alpha (Homo sapiens, UniProt Q13133); test: Agonist activity at GST-tagged LXRalpha-LBD (unknown origin) by LanthaScreen TR-FRET liver X receptor coactivator assay; summary of the method: as §1
T3 sequence (Q13133 whole entry): T2 sequence (whole entry)

[4] = target: T4, Oxysterols receptor LXR-beta (Homo sapiens, UniProt P55055); test: Agonist activity at GST-tagged LXRbeta-LBD (unknown origin) by LanthaScreen TR-FRET liver X receptor coactivator assay; summary of the method: as §1
T4 sequence (P55055 whole entry): T1 sequence (whole entry)

[5] = target: T2, Oxysterols receptor LXR-alpha (Homo sapiens); test: (§2) Agonist activity at LXRalpha (unknown origin) expressed in human HepG2 cells co-expressing ABCA1 promoter measured after 48 hrs by cell-based transactivation assay
[6] = target: T3, Oxysterols receptor LXR-alpha; test: as §2
[7] = target: T1, Oxysterols receptor LXR-beta (Homo sapiens); test: (§3) Agonist activity at LXRbeta (unknown origin) expressed in human H4 cells co-expressing ABCA1 promoter measured after 48 hrs by cell-based transactivation assay
[8] = target: T4, Oxysterols receptor LXR-beta; test: as §3
P-gp [9] = test: Efflux ratio in MDCK cells expressing rat P-gp assessed as ratio of permeability across basolateral to apical side over apical to basolateral side; format: ADME, cell-based, Canis lupus familiaris; details: dog, MDCK-MDR1
P-gp [10] = test: Efflux ratio in MDCK cells expressing human P-gp assessed as ratio of permeability across basolateral to apical side over apical to basolateral side; format: ADME, cell-based, Canis lupus familiaris; details: dog, MDCK-MDR1
[11] = Solubility of the compound at pH 2; format: physicochemical; details: buffer
Mus musculus [12] = test: Toxicity in Tg2576 mouse assessed as increase in liver triglyceride level at 10 mg/kg, sc dosed for 3 weeks; format: organism-based; details: in vivo, 504 h
Summary of the method: (§4)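 12-month-old Tg2576 mice were dosed subcutaneously for three weeks. Brain was assayed for ABCA1 protein, soluble apoE and DEA-soluble Aβ, and plasma and liver were assayed for triglycerides. Groups were compared with vehicle by ANOVA.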

Rhesus monkey [13] = test: Increase in amyloid beta42 in CSF of rhesus monkey at 10 mg/kg, po administered for 2 weeks; format: functional, Macaca mulatta
Mus musculus [14] = test: Toxicity in Tg2576 transgenic mouse assessed as increase in plasma triglyceride level at 10 mg/kg, sc dosed for 3 weeks; format: organism-based; details: in vivo, 504 h; summary of the method: as §4
Rhesus monkey [15] = test: Increase in amyloid beta42 in CSF of rhesus monkey at 5 mg/kg, po administered for 2 weeks; format: functional, organism-based; details: Macaca mulatta
Rhesus monkey [16] = test: Increase in amyloid beta40 in CSF of rhesus monkey at 5 mg/kg, po administered for 2 weeks; format: functional, organism-based; details: Macaca mulatta
Rhesus monkey [17] = test: Increase in amyloid beta40 in CSF of rhesus monkey at 10 mg/kg, po administered for 2 weeks; format: functional, Macaca mulatta

Row | Emax [1] [%] | Emax [2] [%] | EC50 [3] [nM] | EC50 [4] [nM] | Emax [5] [%] | EC50 [6] [nM] | Emax [7] [%] | EC50 [8] [nM] | efflux ratio (P-gp [9]) | efflux ratio (P-gp [10]) | solubility [11] [µM] | SMILES | Activity (Mus musculus [12]) | Activity (Rhesus monkey [13]) [%] | Activity (Mus musculus [14]) | Activity (Rhesus monkey [15]) | Activity (Rhesus monkey [16]) | Activity (Rhesus monkey [17]) [%]
1 | 106 | 50 | 1480 | 940 | 40 | 280 | 103 | 770 | – | – | – | CN(C)C(=O)c1ccc(-c2cnc(N3CCN(C(=O)OC(C)(C)C)CC3)c(C#N)c2)cc1Cl | – | – | – | – | – | –
2 | – | – | – | – | 24 | 500 | 91 | 550 | 4.3 | 1.8 | 197 (≈ 109 µg/mL) | CN(C)C(=O)c1ccc(N2CCC(C3CCN(C(=O)[C@](O)(c4ccccc4)C(F)(F)F)CC3)CC2)cc1Cl | – | – | – | – | – | –
3 | – | – | – | – | – | – | – | – | – | – | – | O=S(=O)(c1ccccc1)N(CC(F)(F)F)c1ccc(C(O)(C(F)(F)F)C(F)(F)F)cc1 [T091317] | Toxic | 25 | Toxic | inactive | inactive | 25
